Converted amounts (≈) assume the structure as drawn. The source made the active and inactive calls. The rule behind the calls is not given here.
What was measured:
Bacillus subtilis [1] = assay: Antibacterial activity against Bacillus subtilis after 24 hrs by broth dilution method; type: functional
How it was run: (§1)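 Broth dilution MIC. Test samples in DMSO added at increasing concentrations to tubes of nutrient broth cultures, incubated 37 °C for 24 h. Visible turbidity scored against NB control; solvent and no-sample controls included. MIC = lowest concentration preventing visible growth.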

Klebsiella pneumoniae [2] = assay: Antibacterial activity against Klebsiella pneumoniae at 100 ug/ml after 24 hrs by agar well diffusion method; type: functional; details: read-out: DIZ
How it was run: (§2)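 Agar well diffusion. Nutrient plates swabbed with 24 h broth culture of the bacterium; 6 mm wells bored and loaded with DMSO solutions of compound (wells at 50 and 100 per well). Chloramphenicol positive control, DMSO negative control. Plates held 37 °C, 24 h; inhibition zone diameter (mm) measured, mean of duplicates.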

Staphylococcus aureus [3] = assay: Antibacterial activity against Staphylococcus aureus after 24 hrs by broth dilution method; type: functional; how it was run: as §1
Klebsiella pneumoniae [4] = assay: Antibacterial activity against Klebsiella pneumoniae after 24 hrs by broth dilution method; type: functional; how it was run: as §1
Klebsiella pneumoniae [5] = assay: Antibacterial activity against Klebsiella pneumoniae at 50 ug/ml after 24 hrs by agar well diffusion method; type: functional; details: read-out: DIZ; how it was run: as §2
Staphylococcus aureus [6] = assay: Antibacterial activity against Staphylococcus aureus at 50 ug/ml after 24 hrs by agar well diffusion method; type: functional; details: read-out: DIZ; how it was run: as §2
Bacillus subtilis [7] = assay: Antibacterial activity against Bacillus subtilis at 50 ug/ml after 24 hrs by agar well diffusion method; type: functional; details: read-out: DIZ; how it was run: as §2
Pseudomonas aeruginosa [8] = assay: Antibacterial activity against Pseudomonas aeruginosa at 50 ug/ml after 24 hrs by agar well diffusion method; type: functional; details: read-out: DIZ; how it was run: as §2
Pseudomonas aeruginosa [9] = assay: Antibacterial activity against Pseudomonas aeruginosa at 100 ug/ml after 24 hrs by agar well diffusion method; type: functional; details: read-out: DIZ; how it was run: as §2
Pseudomonas aeruginosa [10] = assay: Antibacterial activity against Pseudomonas aeruginosa after 24 hrs by broth dilution method; type: functional; how it was run: as §1
Staphylococcus aureus [11] = assay: Antibacterial activity against Staphylococcus aureus at 100 ug/ml after 24 hrs by agar well diffusion method; type: functional; details: read-out: DIZ; how it was run: as §2
Bacillus subtilis [12] = assay: Antibacterial activity against Bacillus subtilis at 100 ug/ml after 24 hrs by agar well diffusion method; type: functional; details: read-out: DIZ; how it was run: as §2
Aspergillus niger [13] = assay: Antifungal activity against Aspergillus niger after 48 hrs by broth dilution method; type: functional
How it was run: (§3)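 Fungal MIC by broth dilution. Compounds dissolved in DMSO, added at rising concentrations to fungal culture tubes, incubated 28 °C for 48 h. Tubes read for visible turbidity alongside a solvent control; lowest concentration with no visible growth taken as MIC.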

Penicillium chrysogenum [14] = assay: Antifungal activity against Penicillium chrysogenum after 48 hrs by broth dilution method; type: functional; how it was run: as §3
Penicillium chrysogenum [15] = assay: Antifungal activity against Penicillium chrysogenum at 100 ug/ml after 48 hrs by agar well diffusion method; type: functional; details: read-out: DIZ
How it was run: (§4)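 Fungal agar well diffusion. Plates swabbed with fungal culture, 6 mm wells filled with DMSO solutions of compound (50 and 100 per well). Ketoconazole positive and DMSO negative controls. Plates incubated 28 °C for 48 h; zone of inhibition diameter (mm) read, average of duplicates.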

Aspergillus niger [16] = assay: Antifungal activity against Aspergillus niger at 100 ug/ml after 48 hrs by agar well diffusion method; type: functional; details: read-out: DIZ; how it was run: as §4
Penicillium chrysogenum [17] = assay: Antifungal activity against Penicillium chrysogenum at 50 ug/ml after 48 hrs by agar well diffusion method; type: functional; details: read-out: DIZ; how it was run: as §4
Aspergillus niger [18] = assay: Antifungal activity against Aspergillus niger at 50 ug/ml after 48 hrs by agar well diffusion method; type: functional; details: read-out: DIZ; how it was run: as §4
A549 [19] = assay: Cytotoxicity against human A549 cells assessed as decrease in viability at 100 to 200 uM after 72 hrs by MTT assay; type: functional, cell-based
How it was run: (§5)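 A549 lung carcinoma cells, 5 × 10⁴ per well, in DMEM with 10% FBS and antibiotics at 37 °C, 5% CO₂. After 3–4 h attachment, compound added at various concentrations for 72 h. MTT then added for 3 h, formazan dissolved in DMSO, absorbance read at 550 nm. Triplicate wells, three independent experiments; IC50 derived by curve fitting.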

A549 [20] = assay: Cytotoxicity against human A549 cells after 72 hrs by MTT assay; type: functional, cell-based; how it was run: as §5
A549 [21] = assay: Cytotoxicity against human A549 cells assessed as viability at 12.5 uM after 72 hrs by MTT assay; type: functional; details: A549, 72 h, read-out: Activity; how it was run: as §5
Penicillium chrysogenum [22] = assay: Fungicidal activity against Penicillium chrysogenum after 48 hrs by broth dilution method; type: functional
Pseudomonas aeruginosa [23] = assay: Bactericidal activity against Pseudomonas aeruginosa after 24 hrs by broth dilution method; type: functional
Staphylococcus aureus [24] = assay: Bactericidal activity against Staphylococcus aureus after 24 hrs by broth dilution method; type: functional
Bacillus subtilis [25] = assay: Bactericidal activity against Bacillus subtilis after 24 hrs by broth dilution method; type: functional
Bacillus subtilis [26] = assay: Ratio of MBC to MIC for Bacillus subtilis after 24 hrs; type: functional
Aspergillus niger [27] = assay: Fungicidal activity against Aspergillus niger after 48 hrs by broth dilution method; type: functional
A549 [28] = assay: Cytotoxicity against human A549 cells up to 0.2 mM after 72 hrs by MTT assay
Penicillium chrysogenum [29] = assay: Ratio of MFC to MIC for Penicillium chrysogenum after 48 hrs; type: functional
Klebsiella pneumoniae [30] = assay: Bactericidal activity against Klebsiella pneumoniae after 24 hrs by broth dilution method; type: functional

Structure (SMILES) | MIC (Bacillus subtilis [1]) | zone of inhibition at 100 µg/mL (Klebsiella pneumoniae [2]) | MIC (Staphylococcus aureus [3]) | MIC (Klebsiella pneumoniae [4]) | zone of inhibition at 50 µg/mL (Klebsiella pneumoniae [5]) | zone of inhibition at 50 µg/mL (Staphylococcus aureus [6]) | zone of inhibition at 50 µg/mL (Bacillus subtilis [7]) | zone of inhibition at 50 µg/mL (Pseudomonas aeruginosa [8]) | zone of inhibition at 100 µg/mL (Pseudomonas aeruginosa [9]) | MIC (Pseudomonas aeruginosa [10]) | zone of inhibition at 100 µg/mL (Staphylococcus aureus [11]) | zone of inhibition at 100 µg/mL (Bacillus subtilis [12]) | MIC (Aspergillus niger [13]) | MIC (Penicillium chrysogenum [14]) | zone of inhibition at 100 µg/mL (Penicillium chrysogenum [15]) | zone of inhibition at 100 µg/mL (Aspergillus niger [16]) | zone of inhibition at 50 µg/mL (Penicillium chrysogenum [17]) | zone of inhibition at 50 µg/mL (Aspergillus niger [18]) | MFC (Penicillium chrysogenum [22]) | MBC (Pseudomonas aeruginosa [23]) | also measured
O=C(N[C@H](CO)[C@H](O)c1ccc([N+](=O)[O-])cc1)C(Cl)Cl [CHLORAMPHENICOL] | 6.25 µg/mL (≈ 19.3 µM) | 42 mm | 6.25 µg/mL (≈ 19.3 µM) | 12.5 µg/mL (≈ 38.7 µM) | 40 mm | 33 mm | 34 mm | 27 mm | 30 mm | 6.25 µg/mL (≈ 19.3 µM) | 35 mm | 38 mm |  |  |  |  |  |  |  |  | 
CC(=O)N1CCN(c2ccc(OCC3COC(Cn4ccnc4)(c4ccc(Cl)cc4Cl)O3)cc2)CC1 (stereo unspecified) [KETOCONAZOLE] |  |  |  |  |  |  |  |  |  |  |  |  | 6.25 µg/mL (≈ 11.8 µM) | 12.5 µg/mL (≈ 23.5 µM) | 38 mm | 36 mm | 36 mm | 33 mm |  |  | 
O=S(=O)(/C=C/S(=O)(=O)c1ccc(Cl)cc1)Cc1nnc(CS(=O)(=O)Nc2ccc(Cl)cc2)o1 |  | 17 mm |  |  | 15 mm | 14 mm | 15 mm | 16 mm | 19 mm |  | 17 mm | 17 mm |  |  | 25 mm | 22 mm | 21 mm | 19 mm |  |  | Activity (A549 [19]): Active; Activity (A549 [20]): Dose-dependent effect; IC50 (A549 [20]; A549, 72 h): 31.7 µM; viability at 12.5 µM (A549 [21]): > 75%
Nn1c(CS(=O)(=O)/C=C/S(=O)(=O)c2ccc(Cl)cc2)nnc1CS(=O)(=O)Nc1ccc(Cl)cc1 | 12.5 µg/mL (≈ 22.1 µM) | 40 mm | 12.5 µg/mL (≈ 22.1 µM) | 25 µg/mL (≈ 44.1 µM) | 39 mm | 32 mm | 36 mm | 31 mm | 33 mm | 12.5 µg/mL (≈ 22.1 µM) | 35 mm | 38 mm | 12.5 µg/mL (≈ 22.1 µM) | 25 µg/mL (≈ 44.1 µM) | 38 mm | 34 mm | 35 mm | 32 mm | 50 µg/mL (≈ 88.3 µM) | 50 µg/mL (≈ 88.3 µM) | MBC (Staphylococcus aureus [24]): 50 µg/mL (≈ 88.3 µM); MBC (Bacillus subtilis [25]): 25 µg/mL (≈ 44.1 µM); Ratio (Bacillus subtilis [26]): 2; MFC (Aspergillus niger [27]): 100 µg/mL (≈ 177 µM); Activity (A549 [28]): inactive; Ratio (Penicillium chrysogenum [29]): 2; MBC (Klebsiella pneumoniae [30]): 100 µg/mL (≈ 177 µM)
Nn1c(CS(=O)(=O)Nc2ccc(Cl)cc2)nnc1CS(=O)(=O)c1c[nH]cc1S(=O)(=O)c1ccc(Cl)cc1 | 25 µg/mL (≈ 41.3 µM) | 36 mm | 50 µg/mL (≈ 82.6 µM) | 100 µg/mL (≈ 165 µM) | 34 mm | 30 mm | 29 mm | 25 mm | 28 mm | 50 µg/mL (≈ 82.6 µM) | 33 mm | 33 mm | 25 µg/mL (≈ 41.3 µM) | 50 µg/mL (≈ 82.6 µM) | 36 mm | 34 mm | 33 mm | 32 mm | > 200 µg/mL | > 200 µg/mL | MBC (Staphylococcus aureus [24]): 200 µg/mL (≈ 330 µM); MBC (Bacillus subtilis [25]): 100 µg/mL (≈ 165 µM); MFC (Aspergillus niger [27]): 100 µg/mL (≈ 165 µM); Activity (A549 [28]): inactive; MBC (Klebsiella pneumoniae [30]): > 200 µg/mL

From ChEMBL document CHEMBL2040768, “Synthesis, antimicrobial and cytotoxic activities of sulfone linked bis heterocycles” (Eur J Med Chem, 2012)
